We go through 35 molecules from ChEMBL document CHEMBL2321740, “Arylazanylpyrazolone derivatives as inhibitors of mutant superoxide dismutase 1 dependent protein aggregation for the treatment of amyotrophic lateral sclerosis” (J Med Chem, 2013).

Activity calls are given as the source filed them.

Data set [1] is described as follows: Inhibition of SOD1 mutant (unknown origin). More on the design: species or system Homo sapiens.
Data set [2] relates to Caco-2. In words: Efflux ratio of permeability from basolateral to apical side over apical to basolateral side in human Caco2 cells. The data set is classed as ADME, cell-based. A general note: Caco-2 cells form a polarised layer with tight junctions and transporters.
Data set [3] has as its system Caco-2. In words: Apparent permeability of the compound from basolateral to apical side in human Caco2 cells. The data set is classed as ADME, cell-based.
Data set [4] concerns Caco-2. Kind of data set: Apparent permeability of the compound from apical to basolateral side in human Caco2 cells. The data set is classed as ADME, cell-based.
Data set [5] deals with Liver. In words: Half life in mouse liver microsomes in absence of NADPH. The data set is classed as ADME, Microsome. In general terms: Liver microsomes are a subcellular fraction often used to study metabolism.
Data set [6] concerns Liver. In words: (§1) Half life in mouse liver microsomes in presence of NADPH. The class given is ADME, Microsome. The following applies: microsomes.
Data set [7] relates to Liver microsomes. In words: Half life in human liver microsomes in absence of NADPH. The data set is classed as ADME, Microsome.
In data set [8] the test system is Liver microsomes. Kind of data set: Half life in human liver microsomes in presence of NADPH. The data set is classed as ADME, Microsome.
Data set [9] in a line: Aqueous solubility of the compound. The class given is physicochemical. The conditions noted are these: buffer.
Data set [10] in a line: Inhibition of SOD1 mutant -induced cytotoxicity in assessed as recovery of neuronal activity at 10 uM after 24 hrs by fluorescence assay in presence of proteosome inhibitor MG132 relative to control. Further details: scale not given: the % may be the effect or the level left.
Data set [11] can be described thus: as §1. The class given is ADME, Microsome. The following applies: liver microsomes.
The nature of data set [12]: Inhibition of SOD1 mutant -induced cytotoxicity in cortical neurons after 24 hrs by fluorescence assay in presence of proteosome inhibitor MG132.
A further data set has as its system PC-12. Kind of data set: Inhibition of SOD1 mutant -induced cytotoxicity in rat PC12 cells after 24 hrs by fluorescence assay in presence of proteosome inhibitor MG132. The data set is classed as cell-based. In outline:
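PC12 cells expressing G93A SOD1 seeded at 15000 cells/well, held 24 h, then given compound in 12-point dose-response, top concentration 32 μM, halved at each step. After 24 h with compound, MG132 added (final 100 nM). Viability read 48 h later: cells washed twice with PBS, Calcein-AM 1 μM final for 20 min at room temperature, fluorescence intensity measured.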

What is called EC50 is the concentration at which the effect is half-maximal. `Cn1[nH]c(COc2cc(Cl)cc(Cl)c2)cc1=O`: the EC50 in data set [1] was 670 nM.

In turn, `O=c1cc(CN(c2cc(Cl)cc(Cl)c2)C2CC2)[nH][nH]1` gave an EC50 in data set [1] of 530 nM.

Take `CN(Cc1cc(=O)n(C)n1C)c1cc(Cl)cc(Cl)c1`: the EC50 in data set [1] was greater than 32000 nM.

In the case of `CN(Cc1cc(=O)n(Cc2ccccc2)[nH]1)c1cc(Cl)cc(Cl)c1`, it took 490 nM to reach a half-maximal effect in [1] (EC50).

`O=c1cc(CN(Cc2ccccc2)c2cc(Cl)cc(Cl)c2)[nH][nH]1`: in [1], the EC50 was found to be 690 nM.

`CCN(Cc1cc(=O)[nH][nH]1)c1cc(Cl)cc(Cl)c1` returned an EC50 in [1] of 350 nM.

In data set [1], `CN(Cc1cc(=O)[nH][nH]1)c1cccc(Br)c1` displayed an EC50 of 750 nM.

`CC(C)(C)N(Cc1cc(=O)[nH][nH]1)c1cc(Cl)cc(Cl)c1`: the EC50 in data set [1] came out at 1270 nM.

`CN(Cc1cc(=O)n(C)[nH]1)c1cc(Cl)cc(Cl)c1` came in with an EC50 in [1] of 750 nM.

Molecule `CC(C)N(Cc1cc(=O)[nH][nH]1)c1cc(Cl)cc(Cl)c1` showed an EC50 in data set [1] of 610 nM.

As usually defined, the Papp is the rate of passage across a membrane or cell layer, normalised by area and donor concentration. As to `O=c1cc(CNc2cc(Cl)cc(Cl)c2)[nH][nH]1`, the concentration for a half-maximal effect (EC50) in [1] came to 780 nM. In the data set on Caco-2 [2], the Ratio was 47.1. In addition, the Papp in the data set with Caco-2 [3] amounted to 28.1 ×10⁻⁶ cm/s; in the data set with Caco-2 [4] it was 0.6 ×10⁻⁶ cm/s. Also, the t1/2 is 1.67 h with Liver [5], 0.5 h in the data set on Liver [6], greater than 3 h in the data set with Liver microsomes [7] and 1.58 h with Liver microsomes [8]. The solubility result in [9] is given as “>= 150 uM”.

In turn, `O=c1cc(CN2CCCc3ccccc32)[nH][nH]1` had an EC50 in data set [1] of 800 nM.

On to `C#CCN(Cc1cc(=O)[nH][nH]1)c1cc(Cl)cc(Cl)c1`, for which the EC50 in [1] turned out to be 1020 nM.

`CN(Cc1cc(=O)[nH][nH]1)c1cc(Cl)cc(Cl)c1`: in [1], a half-maximal response (EC50) required 570 nM. The Activity in [10] amounted to 100%. Besides, in the data set with Caco-2 [2], the Ratio worked out at 3.5. Moreover, the results for the Papp in the data set on Caco-2 [3] and in the data set on Caco-2 [4] were 7.6 ×10⁻⁶ cm/s and 2.2 ×10⁻⁶ cm/s, respectively. In addition, the t1/2 in the data set with Liver [5] is greater than 3 h; in the data set on Liver [6], 0.417 h; in the data set on Liver microsomes [7] it was greater than 3 h; with Liver microsomes [8] it was greater than 3 h. The solubility entry in [9] is on record as “>= 150 uM”.

For `O=c1[nH][nH]c2c1CCN(c1cc(Cl)cc(Cl)c1)C2`, in data set [1], a half-maximal effect (EC50) was put at 650 nM.

`CN(Cc1cc(=O)[nH][nH]1)c1ccc(Br)cc1` gave an EC50 in data set [1] of 710 nM.

Turning to `CN(Cc1cc(=O)[nH][nH]1)c1ccc(C#N)cc1`, in [1], a half-maximal response (EC50) required 1270 nM.

`CN(Cc1cc(=O)[nH][nH]1)c1ccc(Cl)cc1Cl` had an EC50 in [1] of 290 nM.

In turn, `CN(Cc1cc(=O)[nH][nH]1)c1ccc(F)cc1` registered an EC50 in data set [1] of 1400 nM.

Turning to `CN(Cc1cc(=O)[nH][nH]1)c1cccc2ccccc12`, in [1], a half-maximal response (EC50) required 310 nM.

Take `CN(CCc1cc(=O)[nH][nH]1)c1cc(Cl)cc(Cl)c1`: it took 1190 nM to reach a half-maximal effect in [1] (EC50).

As to `CN(Cc1cc(=O)[nH][nH]1)c1ccccc1Br`, the midpoint of the response in data set [1], the EC50, lay at 1200 nM.

In turn, `COc1cccc(N(C)Cc2cc(=O)[nH][nH]2)c1` came in with an EC50 in data set [1] of 810 nM.

What is called half-life is the time needed for the level to fall by half in the phase considered. Molecule `O=c1cc(COc2cc(Cl)cc(Cl)c2)[nH][nH]1` gave an EC50 in data set [1] of 400 nM. Besides, the t1/2 was determined as 1.85 h in the data set on Liver [5] and 2.88 h in the data set with Liver microsomes [7]. The half-life in data set [11] is 0.6 h.

`CN(CCCc1cc(=O)[nH][nH]1)c1cc(Cl)cc(Cl)c1`: in [1], it took 1450 nM to reach a half-maximal effect (EC50). Besides, the result in [12] was inactive. For the same molecule, in the data set with PC-12, the outcome was Active.

As to `CN(Cc1cc(=O)[nH][nH]1)c1ccc2ccccc2c1`, it took 830 nM to reach a half-maximal effect in data set [1] (EC50).

In turn, `O=c1[nH][nH]c2c1CN(c1cc(Cl)cc(Cl)c1)CC2` showed an EC50 in [1] of 1450 nM. In addition, the outcome in data set [12] was inactive. The outcome with PC-12 was Active.

`CN(Cc1cc(=O)[nH][nH]1)c1ccc(Cl)c(Cl)c1` gave an EC50 in [1] of 420 nM.

Consider `Cc1c(CN(C)c2cc(Cl)cc(Cl)c2)n(C)n(C)c1=O`, for which the EC50 in data set [1] was greater than 32000 nM.

`CN(Cc1cc(=O)[nH][nH]1)c1ccc(Cl)cc1`: in data set [1], the response was half-maximal at 830 nM (EC50).

The molecule `CN(Cc1cc(=O)[nH][nH]1)c1ccccc1` showed an EC50 in [1] of 750 nM.

For `CN1N=C(CN(C)c2cc(Cl)cc(Cl)c2)C(C)(C)C1=O`, in data set [1], the EC50 is greater than 32000 nM.

The molecule `O=c1cc(CN(c2ccccc2)c2cc(Cl)cc(Cl)c2)[nH][nH]1` registered an EC50 in [1] of 1310 nM.

Regarding `O=c1cc(CN2CCc3ccccc32)[nH][nH]1`, the EC50 in data set [1] came to 1060 nM.

In the case of `CN(Cc1cc(=O)[nH]n1C)c1cc(Cl)cc(Cl)c1`, the EC50 in data set [1] was greater than 32000 nM.
